Shown is part of a subset that was picked to be rich in hits.
Calb FLC – C. albicans growth modulation with fluconazole; actives 0.57% (n = 300,000); C. albicans CaCi-2 (fluconazole-resistant clinical isolate) + fluconazole, Alamar Blue growth, 48 h; growth inhibition, % (no concentration beside the values); AID 1979;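 active means growth inhibition above about 58% in most replicates, limit read from the data, passing the limit was not always enough; inconclusive means exactly half the replicates above a set limit; inactive means most replicates below a set limit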;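 further: all wells also contain fluconazole at 8 µg/ml as a sub-toxic cotreatment; 0% = median of DMSO wells and 100% = median of geldanamycin control wells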
PolyA inh – inhibitors of polyadenylation in S. cerevisiae; actives 0.02% (n = 300,000); activity score, % at 12 µM; S. cerevisiae SKY197-pL101 polyadenylation reporter, beta-gal luminescence; efflux-impaired pdr1/pdr3 knockout yeast; score 100 = 6 SD above DMSO;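 active means lowest replicate activity score at least 50, where 100 means six control SD above control mean; inconclusive means lowest score under 50 but half or more replicates reach 50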;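 further: yeast exposed to compound for 9 h at 30 °C; higher score means more reporter readthrough which indicates perturbed polyadenylation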
NALP1 yeast inh – blocks the NALP1 inflammasome reconstituted in yeast. S. cerevisiae NALP1/ASC/caspase-1 growth, X-gal OD620, 72 h. inhibition, % at 10 µM. actives 0.61% (n = 280,000). AID 2071; in the data active means inhibition mostly above about 24%, no sharp cut-off; inactive means mostly below about 32%
NALP3 yeast inh – NALP3 inhibition in yeast | Yeast reconstituted NLRP3/ASC/caspase-1, beta-gal luminescence, 24 h | inhibition, % at 10 µM | actives 0.39% (n = 330,000) | AID 2825;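 active means inhibition of 50% or more; inactive means inhibition below 50%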;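 further: plate controls were induced DMSO wells for no effect and uninduced yeast grown without galactose for full effect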
T cruzi repl – blocks replication of Trypanosoma cruzi; inhibition, % (no concentration beside the values); actives 1.4% (n = 300,000); AID 1885; T. cruzi beta-gal in NIH3T3, luminescence, 90 h;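 active means mean inhibition across valid replicates above about 55%, limit read from the data; inconclusive means mean below that limit but half or more replicates reach it; inactive means mean below it, under half of replicates reach it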;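 further: signal also drops with host cell toxicity which is not excluded here; 0% = plate median of DMSO wells and 100% = zero luminescence signal; higher percent means less beta-gal luminescence so fewer parasites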
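Incubation – ≥90 h infection period, 3 h prior cell attachment · System – NIH/3T3 fibroblasts plus reporter T. cruzi · Doses – compound pinned at 50 nL/well, DMSO · Read-out basis – percent inhibition of parasite-derived β-gal signal · Signal – luminescent β-galactosidase signal after 60 min lysis · Also added – 5000 T. cruzi trypomastigotes/well · Medium – Low-serum DMEM with 2% FBS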
L major viab – Leishmania major promastigote growth inhibition; Leishmania major promastigotes, resazurin fluorescence viability; inhibition, % at 10 µM; actives 9% (n = 200,000); in the data active means inhibition above about 50%;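 further: promastigotes grown with compound for 44 hours at 28 °C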
L major 1uM – blocks Leishmania major promastigote growth at 1 uM, repeat screen; shares compounds with L major viab; L. major promastigote growth, resazurin fluorescence, 48 h; inhibition, % at 1 µM; actives 13% (n = 1,100); AID 1258;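 active means inhibition above about 50% in both repeat tests, limit read from the data; inconclusive means one repeat under the set limit, the other over it; inactive means both repeats under the set limit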
Active calls of the source: *; ? = inconclusive; . = not tested or not shown.

SMILES	Calb FLC	PolyA inh	NALP1 yeast inh	NALP3 yeast inh	T cruzi repl	L major viab	L major 1uM
COc1cc2nc3c4ccccc4n(CC#N)c3nc2cc1OC	14	-46	11	34	-8	-2	.
N=c1sccn1CC(=O)Nc1ccccc1Cc1ccccc1	-3	17	17	4	-6	6	.
N/C(=N\OC(=O)CCC1CCCCC1)c1ccc([N+](=O)[O-])cc1	-21	14	24	-8	-14	76*	1
COC(=O)c1cc(S(=O)(=O)NCC2CCN(CCc3ccc(OC)cc3)CC2)cn1C	-2	-5	28	-2	12	.	.
CN(CCN1CCc2ccccc2C1)Cc1nc(Cc2ccccc2F)no1	.	.	-4	.	.	85*	72*
N#CC1=C(N)OC2=C(C(=O)CCC2)C12C(=O)N1CCCc3cccc2c31 (stereo unspecified)	-2	-4	3	13	4	60*	-14
COc1ccc(OCC(O)CN2CCc3ccccc3C2)cc1 (stereo unspecified)	-19	21	23	16	-7	.	.
Cc1cc(C(=O)CN2C(=O)NC(C)(c3cccc(Br)c3)C2=O)c(C)n1Cc1ccco1 (stereo unspecified)	-5	23	-11	-9	28	34	.
Cc1cc(N2CCN(C(=O)OC(C)(C)C)CC2)n2ncnc2n1	-6	3	2	1	4	-1	.
Cc1ccc(-n2nc3ccc(N)cc3n2)cc1	-1	-12	-4	14	-4	84*	-16
COc1ccc(C(=O)NCC2OCCc3ccccc32)c(O)c1 (stereo unspecified)	-6	-13	14	33	-23	53*	-6
Cc1ccc(-c2nn(CC(=O)Nc3cccnc3)c(=O)c3ccccc23)cc1	-21	-4	31	6	-8	31	.
Cn1nc([N+](=O)[O-])nc1Oc1ccccc1N	7	1	3	6	63*	97*	-6
C/C(Cn1cnc([N+](=O)[O-])n1)=N\NC(=O)c1ccccc1O	16	-21	10	17	56*	7	.
Cc1cc(C)c(S(=O)(=O)c2ccccc2C)c(N(C)C)n1	-1	8	-8	33	-10	-1	.
NC(C(=O)O)C1CC(Cl)=NO1 (stereo unspecified)	.	6	49	23	-6	100*	94*
O=C1NCN(c2ccccc2)C12CCN(c1nnnn1-c1ccccc1)CC2	6	-3	9	13	-11	81*	-17
c1ccc(-c2nc3cc4ccccc4cc3[nH]2)nc1	49	-13	46	47	-4	100*	-5
Cc1ccc(C23CC4CC(CC(CN)(C4)C2)C3)cc1	10	1	-10	.	38	100*	13
Oc1ccc(-c2nc3c4c(ncn3n2)-c2ccccc2CC42CCCC2)cc1	3	-23	42	6	44	87*	7
COc1c(/C=N/Nc2ccc([N+](=O)[O-])cc2[N+](=O)[O-])c(C)nn1-c1ccccc1	-3	-11	-5	4	-3	1	.
CC1(C)C(=S)N(Cc2ccccc2)c2ccccc21	-1	-16	.	10	6	.	.
CCOc1ccc(C(=O)NCC(=O)NCCCn2nc(C)cc2C)cc1OCC	2	-2	6	-2	-11	.	.
CN(C)CCCN(C(=O)c1ccc(Cl)s1)c1nc2cc3c(cc2s1)OCO3	-18	11	36	22	?	.	.
CCOc1ccc(NC(=O)c2cn(-c3ccc(OCC)cc3)c(=O)c3cc(OC)c(OC)cc23)cc1	86*	8	4	8	?	89*	-9
SMILES	Calb FLC	PolyA inh	NALP1 yeast inh	NALP3 yeast inh	T cruzi repl	L major viab	L major 1uM
OCCSc1nc(-c2ccccc2)nc2c1CCC2	3	-22	20	42	-1	52*	-13
Cc1ccc(CN=c2c([N+](=O)[O-])nn(-c3cccc(C)c3)n2O)cc1	-4	-16	-20	13	31	20	.
COc1ccccc1NC(=O)CN1CCC(C(=O)c2ccc(F)cc2)CC1	32	5	-4	-11	5	71*	-12
CNC(=S)/N=C/NOCc1ccc(Cl)cc1Cl	93*	-16	16	20	74*	58*	15
Nc1n[nH]c(-c2ccccc2[N+](=O)[O-])n1	13	-13	12	16	-16	60*	-4
O=C1CCC([N+](=O)[O-])C(c2cccc(Br)c2)N1 (stereo unspecified)	-14	11	5	9	-23	54*	-10
O=C(c1cn(-c2ccccc2)nc1-c1ccc(Cl)s1)N1CCOCC1	11	4	40	9	0	64*	-14
COc1ccc(Cn2c(-c3ccc(OC)cc3)nc3ccccc32)cc1	-1	-17	31	24	36	62*	63*
COc1ccc(N2CCN(CC(=O)c3ccc(Cl)cc3)CC2)cc1	0	-3	18	1	7	.	.
CS(=O)(=O)N(CCc1ccccc1)CC(=O)N1CCN(Cc2ccc3c(c2)OCO3)CC1	-24	17	.	15	-10	-3	.
COc1ccc(C2C(=O)N(C3CCCCC3)CC(=O)N2Cc2ccc3c(c2)OCO3)cc1 (stereo unspecified)	5	-1	20	12	18	91*	-14
CC(NC(=O)c1cc(F)c(F)c(F)c1F)c1ccc(-n2ccnc2)cc1 (stereo unspecified)	-1	4	5	11	11	.	.
Cc1ccc(-c2nnc(CSc3nnc(COc4ccccc4)n3-c3ccccc3)o2)cc1	20	-22	7	3	16	41	.
COc1cccc(NC(=O)CCN2C(=O)c3cccc([N+](=O)[O-])c3C2=O)c1	2	11	-10	-1	0	.	.
CSCC[C@H](NS(=O)(=O)c1ccc(C)cc1)C(=O)N1CCC(C(=O)N[C@@H](C)C(=O)O)CC1	-3	-7	13	6	-11	.	.
Cc1ccccc1N=C1Nc2ccccc2CS1	0	-3	8	29	5	51*	6
CCOC(=O)c1ccc(N2C(=O)CC(C(=O)OC)=C2C)cc1	4	-11	24	10	-1	86*	-7
CCOC(=O)C1CCN(C(=O)CCC(=O)NCCc2ccc(Cl)cc2)CC1	6	0	3	3	8	.	.
Clc1ccccc1C(c1ccccc1)(c1ccccc1)n1ccnc1	.	24	-13	4	43	100*	88*
COc1cccc(C(=O)c2cn(CC(=O)NCc3ccco3)c3nc(C)ccc3c2=O)c1	11	-6	10	-4	-4	.	.
Cc1ccc(NC(=S)c2nc3ccccc3[nH]2)cc1	85*	-71	-23	15	35	70*	-4
COc1cc([N+](=O)[O-])ccc1NC(=O)CC1SC(=Nc2ccc(F)cc2)N(CCC2=CCCCC2)C1=O (stereo unspecified)	-22	-22	28	12	52	34	.
CC(C)c1ccc(S(=O)(=O)c2ccc(NN)cc2)cc1	.	.	-24	12	.	97*	-4

Screening data as filed in PubChem.
